Screening results (PubChem)
This is a sample that favours compounds with a hit; in the whole collection about 2.5% have one here.
Rce1 inhib: inhibitors of yeast Ras-converting enzyme | yeast membranes, quenched prenylated peptide cleavage fluorescence | Q03530 | calls only | actives 0.27% (n = 290,000);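 active = fall in fluorescence gain of 50% or more versus controls, with final raw signal at or below 3038400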;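 note: plate controls were neutral control wells for no effect and wells lacking membranes for full effect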
T cell modulator: T cell immune modulation candidate; 2C CD8+ T cell-vesicle binding, flow cytometry; active compounds read low; response (vesicle binding), % at 7 µM; actives 0.068% (n = 330,000); AID 2052;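 active = response, share of CD8 T cells binding vesicles, and their 90th percentile fluorescence all below set limits, cut at about 80% in these data, passing the limit was not always enough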;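 note: values below 100% mean blocked vesicle binding to the CD8+ T cells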
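Assay system – 2C mouse CD8+ T cells · Also added – QL9-loaded Drosophila micro-vesicles · Timing – Cell–vesicle co-incubation 1.5 h at 37 °C, staining 20 min on ice · Signal – flow cytometry of vesicle-bound cells · Measure – percent CD8+ FL2 mean versus row control · Controls – Peptide-free naked vesicles (low) and QL9 vesicles with 0.7% DMSO vehicle (high)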
MEKK3 PB1 HTS: raises or lowers MEK5 binding to the human MEKK3 PB1 domain; AID 1529; actives 1.4% (n = 290,000); bead-based flow cytometry, Alexa488-MEK5 binding to MEKK3; actives lie on both sides; 0 = blocked by unlabeled MEK5, 100 = vehicle; binding response (% of control), % at 10 µM; Q99759;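 active = binding response more than 3 SD above or below the average of its plate-row segment, actives on both sides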;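 note: Alexa488 bead fluorescence after subtracting the streptavidin-only scavenger bead signal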
MEKK2wt PB1 HTS: raises or lowers MEK5 binding to wildtype human MEKK2 PB1 domain. actives 1.1% (n = 290,000). AID 1531. binding response (% of control), % at 10 µM. Q9Y2U5. bead flow cytometry, Alexa488-MEK5 binding to MEKK2 WT; actives lie on both sides; in the data active = binding response below about 67% or above about 130%
UCH37 inh: human UCH37 deubiquitinating enzyme inhibition | inhibition, % (concentration not given with the values) | AID 588478 | purified proteasome/UCH37, Ub-AMC cleavage fluorescence | Q9Y5K5 | actives 0.33% (n = 330,000);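 active = mean inhibition over replicate wells above about 20%, limit read from the data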;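 note: 0% = compound-free wells with enzyme and 100% = wells lacking proteasome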
Target sequence (Q9Y5K5 whole entry, looked up): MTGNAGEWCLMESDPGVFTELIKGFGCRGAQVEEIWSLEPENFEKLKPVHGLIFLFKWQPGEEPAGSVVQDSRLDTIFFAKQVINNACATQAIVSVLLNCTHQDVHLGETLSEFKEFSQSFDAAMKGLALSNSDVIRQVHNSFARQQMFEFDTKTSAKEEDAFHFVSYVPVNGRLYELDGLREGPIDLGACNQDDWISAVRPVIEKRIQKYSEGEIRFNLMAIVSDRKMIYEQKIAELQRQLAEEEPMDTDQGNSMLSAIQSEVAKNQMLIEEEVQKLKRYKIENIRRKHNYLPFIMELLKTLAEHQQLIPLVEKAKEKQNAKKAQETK
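Material: Human UCH37 enzyme supplied as purified proteasome complex | Schedule: 30 min compound-proteasome preincubation then 25 min substrate reaction, room temperature | Detection: AMC fluorescence from Ub-AMC cleavage, excitation 355 nm, emission 460 nm | Benchmarks: Wells without proteasome as full block, compound-free enzyme plus substrate as uninhibited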
MEKK2 mut-MEK5: signal of MEK5 binding to mutant human MEKK2 PB1 domain; bead flow cytometry, Alexa488-MEK5 binding to MEKK2 mutant; percent response, % at 10 µM; actives 0.35% (n = 290,000); AID 1530; in the data active = percent response above about 24%, passing the limit was not always enough
Active calls of the source: *; i = inactive; / = no result shown; + = active, no number; [ ] = another dose, or the depositor's remark.

SMILES | Rce1 inhib | T cell modulator | MEKK3 PB1 HTS | MEKK2wt PB1 HTS | UCH37 inh | MEKK2 mut-MEK5
O=C1N=C(N2C=CC(=C3C=CNC=C3)C=C2)/C(=C/N=NC(=O)c2ccccc2)S1 | i | 266 | 99 | 97 | 24* | -4
CN1C(=O)/C(=C/c2cccc(Cl)c2)Sc2ccc(C(=O)N3CCOCC3)cc21 | + | 352 | 101 | 107 | -2 | 4
CC(=NNc1cccc(Cl)c1)c1ccc(-n2ccnc2)cc1 | / | / | / | / | 2 | /
CCC1=C(OC(=O)N(CC)CC)N2C(=O)OC(=NCCOC)[C@]2(Cc2ccccc2)[C@H]2C1=CC[C@H]1C(=O)N(CC(=O)OC)C(=O)[C@H]12 | i | 355 | 94 | 95 | -1 | 3
Cc1ccc(N=Nc2c(=O)[nH]n3c(C)cc(C)nc23)cc1 | i | 178 | / | / | 8 | /
C[n+]1ccc(C(=O)NCCC[N+](C)(C)C)cc1C=NO | / | / | / | / | 6 | /
O=c1[nH]cnc2c1sc(=S)n2-c1ccccc1 | i | 676 | 99 | 95 | 7 | 0
CC1CCCC(C)N1CCCNC(=O)c1ccc2nc(N3CCOCC3)sc2c1 (stereo not drawn) | i | 587 | 102 | 124 | 4 | 9
CC1(c2nnc(Cc3ccccc3)o2)CC(c2ccc(Cl)cc2)=NO1 (stereo not drawn) | i | / | 104 | 101 | 28* | 3
CCOC(=O)C(NC(=O)c1cccc(Cl)c1)(OCc1ccc(F)cc1)C(F)(F)F (stereo not drawn) | i | 433 | 122 | 99 | -22 | -1
Cc1cc(=O)oc2cc(OCC(=O)NC3CC(C)(C)NC(C)(C)C3)ccc12 | i | 233 | 78*[inhibitor] | 74 | -11 | -12
c1ccc(-c2nnc(-c3ccccn3)c(-c3ccccn3)n2)nc1 | i | 78 | 103 | 103 | 5 | 5
CC(=NNC(=O)c1ccc2c(c1)OCO2)c1cccnc1 | / | / | / | / | 3 | /
CC(=NNC(=O)c1ccccc1F)c1ccc(C#N)cc1 | / | / | / | / | 1 | /
Cc1ccc(C=Nn2c(COc3ccccc3)n[nH]c2=S)o1 | / | / | / | / | 3 | /
O=[N+]([O-])/C=C/c1cn(Cc2ccc(Cl)cc2)c2ccccc12 | i | 171 | 99 | 2.0* | 20* | 1
CC(=O)Nc1ccccc1N(CC(O)Cn1c2ccccc2c2ccccc21)S(=O)(=O)c1ccc(C)cc1 (stereo not drawn) | i | 446 | 138* | 106 | -1 | 0
COc1ccc(-c2oc3ccc(N4CCOCC4)cc3c2/C=C/c2ccc(OC)c(OC)c2)cc1 | + | i | 100 | 98 | -160 | 0
O=S(=O)(O)c1cc(O)c2c(O)c(N=Nc3cc(Cl)ccc3O)c(S(=O)(=O)O)cc2c1 | i | 313 | 96 | 94 | 34* | -10
COc1ccc(S(=O)(=O)N2CCN(C(=O)c3cnc(C)cn3)CC2)cc1 | i | i | 102 | 107 | 34* | 5
Cc1ccc(-c2ccc(C=NNC(=S)Nc3ccccc3)o2)cc1[N+](=O)[O-] | / | / | / | / | 5 | /
COc1ccccc1NC1=C(N2CCCCC2)C(=O)c2ccccc2C1=O | i | 583 | 99 | 92 | 52* | -3
CC1(C)CCC23CC[C@]4(C)C(OC2=O)(C3C1)[C@H]1O[C@H]1C1[C@@]2(C)CC[C@@H](O)C(C)(C)C2CC[C@]14C (stereo partly drawn) | / | / | 101 | 97 | / | 2
Cc1nnc(NN=Cc2cccc(OCc3ccc(Cl)c(Cl)c3)c2)n1N | / | / | / | / | 7 | /
CCCN(C(=O)Cc1nc(N)n[nH]1)C1(C(=O)Nc2ccccc2C)CCCCC1 | i | 238 | 99 | 101 | 25* | 1
